Experiment [1] concerns HL-60. The experiment in a line: Antiproliferative activity against human HL60 cells after 48 hrs by sulforhodamine B assay. Type of experiment: functional, cell-based. Conditions: HL-60, 48 h. The method, boiled down:
(§1)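 Sulforhodamine B assay following NCI guidelines. Log-phase cells seeded at 10^4 cells/well and allowed to attach for 24 h at 37 °C, 5% CO2. Exposed 48 h to 1:10 serial dilutions, four replicate wells per condition. Fixed with 50% cold TCA for 1 h at 4 °C, stained, dye dissolved in tris buffer, OD read at 540 nm. Blank-subtracted growth expressed relative to untreated (100%) and reported as IC50.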
(In general: The SRB assay estimates cell density from bound dye.)

In experiment [2] the test system is Aspergillus fumigatus. The experiment in a line: Antifungal activity against Aspergillus fumigatus LSI-II. Type of experiment: functional.
In experiment [3] the test system is Staphylococcus aureus. The experiment can be described thus: Antibacterial activity against methicillin-resistant Staphylococcus aureus 15187 treated for 24 hrs followed by compound treated at 2 to 16 times MIC measured after 24 hrs by micro dilution method. Type of experiment: functional. The note with it: Staphylococcus aureus, 15187, 24 h. The method, boiled down: (§2)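 MBC taken from the same 24 h microdilution plates (Mueller Hinton broth, final inoculum 5 × 10^6 CFU mL-1, 37 °C). […] Spots were incubated 24 h and colonies counted. MBC is the lowest concentration giving a 3 log drop from the starting inoculum.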

In experiment [4] the test system is PC-3. The experiment can be described thus: Antiproliferative activity against human PC3 cells after 48 hrs by sulforhodamine B assay. The format is functional, cell-based. The note with it: PC-3, 48 h. The method, boiled down: as §1
The subject of experiment [5] is Enterococcus. The experiment in a line: Antibacterial activity against vancomycin-resistant Enterococcus treated for 24 hrs followed by compound treated at 2 to 16 times MIC measured after 24 hrs by micro dilution method. The format is functional. The method, boiled down:
as §2

The test system of experiment [6] is Staphylococcus aureus. The experiment in a line: Antibacterial activity against Staphylococcus aureus ATCC 29213 treated for 24 hrs followed by compound treated at 2 to 16 times MIC measured after 24 hrs by micro dilution method. The format is functional. The note with it: ATCC 29213, 24 h.
The subject of experiment [7] is MOLT-4. The experiment can be described thus: Antiproliferative activity against human MOLT4 cells after 48 hrs by sulforhodamine B assay. Type of experiment: functional, cell-based. The note with it: MOLT-4, 48 h. The method, boiled down: as §1
In experiment [8] the test system is Staphylococcus aureus. The experiment in a line: Antibacterial activity against methicillin-resistant Staphylococcus aureus 15187 after 24 hrs by micro dilution method. Type of experiment: functional. The note with it: Staphylococcus aureus, 15187, 24 h. The method, boiled down:
(§3)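 Broth microdilution in Mueller Hinton broth, two-fold serial dilutions, final 0.25 to 256 µg mL-1. Inoculum from 24 h culture in saline, set to 0.5 McFarland, diluted to a final 5 × 10^6 CFU mL-1. Plates held at 37 °C for 24 h and read by eye. MIC is the lowest concentration with no turbidity.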

The subject of experiment [9] is Candida albicans. The experiment in a line: Antifungal activity against Candida albicans ATCC 90028. Type of experiment: functional.
In experiment [10] the test system is Enterococcus. The experiment in a line: Antibacterial activity against vancomycin-resistant Enterococcus after 24 hrs by micro dilution method. The format is functional. The method, boiled down:
as §3

Experiment [11] relates to Staphylococcus aureus. The experiment in a line: Antibacterial activity against Staphylococcus aureus ATCC 29213 after 24 hrs by micro dilution method. The format is functional. Conditions: ATCC 29213, 24 h. The method, boiled down: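 Broth microdilution in Mueller Hinton broth. Inoculum from a 24 h culture in saline, set to 0.5 McFarland and diluted to a final 5 × 10^6 CFU mL-1. Two-fold serial dilutions, final 0.25–256 µg mL-1. Incubated 37 °C for 24 h and read visually. MIC is the lowest concentration with no turbidity.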

Converted amounts (≈) assume the structure as drawn. The source made the active and inactive calls. No cut-off for these calls is given here.

As a reminder, the IC50 is the concentration that inhibits the measured activity by half. A high value points to weaker potency in that assay. One may read the MIC as the least concentration at which growth counts as inhibited. By MBC is commonly meant the lowest tested concentration that kills the bacteria rather than only halting them. Lower therefore signals greater bactericidal potency. Take `CCCc1cc(Br)c(O)c(-c2cc(CCC)cc(Br)c2O)c1`: the 50% inhibitory concentration (IC50) amounted to 30 µM in experiment [1], 95 µM in experiment [4] and 55 µM in experiment [7]. The MIC result in [2] and in experiment [9] was “inactive” in each case. Further, the MBC came out at 4 µg/mL (≈ 9.34 µM) in experiment [3], 8 µg/mL (≈ 18.7 µM) in [5] and 4 µg/mL (≈ 9.34 µM) in [6]. Moreover, the MIC in experiment [8], in experiment [10] and in experiment [11] was 4 µg/mL (≈ 9.34 µM) each time.
As for `C=CCc1ccc(O)c(-c2cc(CC=C)ccc2O)c1` [MAGNOLOL], the values for the IC50 in [1], in experiment [4] and in experiment [7] were 48 µM, 62 µM and 58 µM, respectively. Further, the MBC in experiment [3], in experiment [5] and in experiment [6] was 32 µg/mL (≈ 120 µM) in each case. Also, the MIC in experiment [8] is 32 µg/mL (≈ 120 µM); in experiment [10], 32 µg/mL (≈ 120 µM); in [11], 16 µg/mL (≈ 60.1 µM).
On to `CCCc1ccc(O)c(-c2cc(CCC)cc(Cl)c2O)c1`, for which the IC50 was 85 µM in experiment [1], greater than 100 µM in experiment [4] and greater than 100 µM in experiment [7]. Further, the MIC entry in [2] and in experiment [9] was “inactive” throughout. The MBC in experiment [3], in experiment [5] and in experiment [6] was greater than 256 µg/mL in each case. For the same compound, the minimum inhibitory concentration (MIC) in [8], in [10] and in [11] was greater than 256 µg/mL each time.
As for `CCCCc1ccc(O)c(-c2cc(CCCC)cc(Br)c2O)c1`, the IC50 in experiment [1] came to 25 µM; in experiment [4], 74 µM; in experiment [7], 35 µM. Besides, the MIC entry in experiment [2] and in [9] was “inactive” each time. Also, the MBC in experiment [3] came out at 1 µg/mL (≈ 2.65 µM); in [5] it was 2 µg/mL (≈ 5.3 µM); in experiment [6] it was 2 µg/mL (≈ 5.3 µM). Also, the MIC in experiment [8] is 1 µg/mL (≈ 2.65 µM); in [10], 1 µg/mL (≈ 2.65 µM); in experiment [11], 2 µg/mL (≈ 5.3 µM).
As to `CCCCc1cc(Cl)c(O)c(-c2cc(CCCC)cc(Cl)c2O)c1`, the IC50 was 90 µM in experiment [1], greater than 100 µM in [4] and greater than 100 µM in experiment [7]. The MIC entry in experiment [2] and in experiment [9] was “inactive” each time. For the same compound, the minimal bactericidal concentration (MBC) came to 8 µg/mL (≈ 21.8 µM) in experiment [3], 16 µg/mL (≈ 43.6 µM) in experiment [5] and 8 µg/mL (≈ 21.8 µM) in experiment [6]. The minimum inhibitory concentration (MIC) in [8], in experiment [10] and in experiment [11] was 8 µg/mL (≈ 21.8 µM) each time.
For the compound `CCCc1ccc(O)c(-c2cc(CCC)cc(I)c2O)c1`, the values for the IC50 in [1], in experiment [4] and in experiment [7] were 45 µM, 63 µM and 60 µM, respectively. In addition, the MIC entry in [2] and in experiment [9] was “inactive” throughout. In addition, the minimal bactericidal concentration (MBC) in [3], in experiment [5] and in experiment [6] was greater than 256 µg/mL in each case. The MIC in experiment [8], in experiment [10] and in experiment [11] was greater than 256 µg/mL throughout.
In the case of `CCCCc1ccc(O)c(-c2cc(CCCC)cc(Cl)c2O)c1`, the half-inhibitory concentration (IC50) in experiment [1], in experiment [4] and in experiment [7] was greater than 100 µM each time. For the same compound, the MIC result in [2] and in [9] was “inactive” throughout. In addition, the minimum bactericidal concentration (MBC) in experiment [3], in [5] and in experiment [6] was greater than 256 µg/mL each time. Besides, the MIC in experiment [8], in [10] and in experiment [11] was greater than 256 µg/mL each time.
Regarding `CCCCc1cc(Br)c(O)c(-c2cc(CCCC)cc(Br)c2O)c1`, the IC50 in [1], in experiment [4] and in experiment [7] was greater than 100 µM each time. Also, the MIC entry in experiment [2] and in experiment [9] was “inactive” in each case. The minimum bactericidal concentration (MBC) in [3] amounted to 8 µg/mL (≈ 17.5 µM); in [5], 16 µg/mL (≈ 35.1 µM); in [6], 8 µg/mL (≈ 17.5 µM). The MIC in experiment [8], in [10] and in experiment [11] was 8 µg/mL (≈ 17.5 µM) throughout.
For `CCCc1cc(Cl)c(O)c(-c2cc(CCC)cc(Cl)c2O)c1`, the concentration for half-maximal inhibition (IC50) in experiment [1], in [4] and in experiment [7] was greater than 100 µM in each case. The MIC result in experiment [2] and in experiment [9] was “inactive” each time. The results for the minimum bactericidal concentration (MBC) in experiment [3], in [5] and in experiment [6] were 4 µg/mL (≈ 11.8 µM), 8 µg/mL (≈ 23.6 µM) and 4 µg/mL (≈ 11.8 µM), respectively. Moreover, the results for the minimal inhibitory concentration (MIC) in [8], in experiment [10] and in [11] were 4 µg/mL (≈ 11.8 µM), 8 µg/mL (≈ 23.6 µM) and 4 µg/mL (≈ 11.8 µM), respectively.
